Results reported in ChEMBL document CHEMBL4406880, “Design, synthesis, and bioactivity of dihydropyrimidine derivatives as kinesin spindle protein inhibitors” (Bioorg Med Chem, 2019).

Columns and labels:
Type in all cases: functional
SF-268 = experiment: Growth inhibition of human SF268 cells assessed as growth percentage at 10 uM incubated for 48 hrs by sulforhodamine B assay relative to control; settings: SF-268, 48 h, read-out: Activity
Outline: (§1)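 NCI-60 single-dose screen. Cells were grown in RPMI 1640 with 5% FBS and 2 mM L-glutamine and plated at 5,000–40,000 cells/well. After an overnight preincubation at 37 °C in 5% CO2, compound was added at a final 10 µM from a DMSO stock, with DMSO/PBS controls. After 48 h, cells were TCA-fixed and stained with 0.4% SRB, and absorbance was read at 515 nm. Growth is given as a percentage of untreated control.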

SW-620 = experiment: Growth inhibition of human SW620 cells assessed as growth percentage at 10 uM incubated for 48 hrs by sulforhodamine B assay relative to control; settings: SW-620, 48 h, read-out: Activity; outline: as §1
HL-60(TB) = experiment: Growth inhibition of human HL-60(TB) cells assessed as growth percentage at 10 uM incubated for 48 hrs by sulforhodamine B assay relative to control; settings: HL-60, 48 h, read-out: Activity
Outline: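 NCI-60 single-dose screen. Cells in RPMI 1640 with 5% FBS and 2 mM L-glutamine are plated at 5,000–40,000 cells/well and preincubated overnight at 37 °C, 5% CO2. Compound is added from a DMSO stock at 10 µM final for 48 h. Cells are TCA-fixed (suspension cells 16% final) and stained with SRB. Absorbance is read at 515 nm, and percentage growth is calculated against untreated controls with a time-zero plate.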

SK-MEL-5 = experiment: Growth inhibition of human SK-MEL-5 cells assessed as growth percentage at 10 uM incubated for 48 hrs by sulforhodamine B assay relative to control; settings: SK-MEL-5, 48 h, read-out: Activity; outline: as §1
BT-549 = experiment: Growth inhibition of human BT549 cells assessed as growth percentage at 10 uM incubated for 48 hrs by sulforhodamine B assay relative to control; settings: BT-549, 48 h, read-out: Activity
Outline: (§2)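 NCI-60 one-dose screen: cells in RPMI 1640 with 5% FBS and 2 mM L-glutamine, plated at 5,000–40,000 cells/well and preincubated 24 h at 37 °C, 5% CO2. Compound is added from a DMSO stock to a final 10 µM and incubated 48 h. Cells are TCA-fixed and stained with sulforhodamine B, read at 515 nm. Output is % growth versus untreated control, with a time-zero plate.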

K562 = experiment: Growth inhibition of human K562 cells assessed as growth percentage at 10 uM incubated for 48 hrs by sulforhodamine B assay relative to control; settings: K562, 48 h, read-out: Activity
Outline: (§3)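 NCI-60 one-dose screen. Cells in RPMI 1640 with 5% FBS and 2 mM L-glutamine, seeded at 5,000–40,000 cells/well according to doubling time, and preincubated overnight at 37 °C, 5% CO2. A time-zero plate was TCA-fixed at drug addition. Compound from DMSO stock, final 10 µM, 48 h; DMSO vehicle controls. Fixation with TCA, 10% final (16% for suspension cells). SRB stain, Tris solubilization, A515. Result given as % growth versus untreated cells.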

HCC 2998 = experiment: Growth inhibition of human HCC2998 cells assessed as growth percentage at 10 uM incubated for 48 hrs by sulforhodamine B assay relative to control; settings: HCC 2998, 48 h, read-out: Activity; outline: as §2
HCT-15 = experiment: Growth inhibition of human HCT15 cells assessed as growth percentage at 10 uM incubated for 48 hrs by sulforhodamine B assay relative to control; settings: HCT-15, 48 h, read-out: Activity; outline: as §2
CCRF-CEM = experiment: Growth inhibition of human CCRF-CEM cells assessed as growth percentage at 10 uM incubated for 48 hrs by sulforhodamine B assay relative to control; settings: read-out: Activity; outline: as §2
UACC-62 = experiment: Growth inhibition of human UACC62 cells assessed as growth percentage at 10 uM incubated for 48 hrs by sulforhodamine B assay relative to control; settings: UACC-62, 48 h, read-out: Activity; outline: as §1
ACHN = experiment: Growth inhibition of human ACHN cells assessed as growth percentage at 10 uM incubated for 48 hrs by sulforhodamine B assay relative to control; settings: read-out: Activity; outline: as §2
SF-539 = experiment: Growth inhibition of human SF539 cells assessed as growth percentage at 10 uM incubated for 48 hrs by sulforhodamine B assay relative to control; settings: SF-539, 48 h, read-out: Activity; outline: as §1
RXF 393 = experiment: Growth inhibition of human RXF393 cells assessed as growth percentage at 10 uM incubated for 48 hrs by sulforhodamine B assay relative to control; settings: RXF 393, 48 h, read-out: Activity; outline: as §1
TK-10 = experiment: Growth inhibition of human TK10 cells assessed as growth percentage at 10 uM incubated for 48 hrs by sulforhodamine B assay relative to control; settings: TK-10, 48 h, read-out: Activity; outline: as §1
SK-MEL-2 = experiment: Growth inhibition of human SK-MEL-2 cells assessed as growth percentage at 10 uM incubated for 48 hrs by sulforhodamine B assay relative to control; settings: SK-MEL-2, 48 h, read-out: Activity; outline: as §1
SN12C = experiment: Growth inhibition of human SN12C cells assessed as growth percentage at 10 uM incubated for 48 hrs by sulforhodamine B assay relative to control; settings: read-out: Activity; outline: as §1
A498 = experiment: Growth inhibition of human A498 cells assessed as growth percentage at 10 uM incubated for 48 hrs by sulforhodamine B assay relative to control; settings: A498, 48 h, read-out: Activity; outline: as §2
Malme-3M = experiment: Growth inhibition of human MALME-3M cells assessed as growth percentage at 10 uM incubated for 48 hrs by sulforhodamine B assay relative to control; settings: read-out: Activity; outline: as §3
NCI-H226 = experiment: Growth inhibition of human NCI-H226 cells assessed as growth percentage at 10 uM incubated for 48 hrs by sulforhodamine B assay relative to control; settings: NCI-H226, 48 h, read-out: Activity; outline: as §3
NCI-H460 = experiment: Growth inhibition of human NCI-H460 cells assessed as growth percentage at 10 uM incubated for 48 hrs by sulforhodamine B assay relative to control; settings: NCI-H460, 48 h, read-out: Activity; outline: as §3
HOP-62 = experiment: Growth inhibition of human HOP62 cells assessed as growth percentage at 10 uM incubated for 48 hrs by sulforhodamine B assay relative to control; settings: HOP-62, 48 h, read-out: Activity; outline: as §3
NCI-H23 = experiment: Growth inhibition of human NCI-H23 cells assessed as growth percentage at 10 uM incubated for 48 hrs by sulforhodamine B assay relative to control; settings: NCI-H23, 48 h, read-out: Activity; outline: as §3
UO-31 = experiment: Growth inhibition of human UO31 cells assessed as growth percentage at 10 uM incubated for 48 hrs by sulforhodamine B assay relative to control; settings: UO-31, 48 h, read-out: Activity; outline: as §1
OVCAR-8 = experiment: Growth inhibition of human OVCAR8 cells assessed as growth percentage at 10 uM incubated for 48 hrs by sulforhodamine B assay relative to control; settings: OVCAR-8, 48 h, read-out: Activity; outline: as §1

Structure (SMILES)	growth at 10 µM (SF-268) [%]	growth at 10 µM (SW-620) [%]	growth at 10 µM (HL-60(TB)) [%]	growth at 10 µM (SK-MEL-5) [%]	growth at 10 µM (BT-549) [%]	growth at 10 µM (K562) [%]	growth at 10 µM (HCC 2998) [%]	growth at 10 µM (HCT-15) [%]	growth at 10 µM (CCRF-CEM) [%]	growth at 10 µM (UACC-62) [%]	growth at 10 µM (ACHN) [%]	growth at 10 µM (SF-539) [%]	growth at 10 µM (RXF 393) [%]	growth at 10 µM (TK-10) [%]	growth at 10 µM (SK-MEL-2) [%]	growth at 10 µM (SN12C) [%]	growth at 10 µM (A498) [%]	growth at 10 µM (Malme-3M) [%]	growth at 10 µM (NCI-H226) [%]	growth at 10 µM (NCI-H460) [%]	further results
CC1=C(C(=O)OC(C)C)C(c2ccc3c(c2)OCO3)NC(=O)N1 (racemic)	104	109	108	97.6	93.7	119	116	99.7	113	94.9	103	100	113	98.8	108	92.3	104	99.6	101	110	growth at 10 µM (HOP-62): 117%; growth at 10 µM (NCI-H23): 98.8%; growth at 10 µM (UO-31): 84.9%; growth at 10 µM (OVCAR-8): 100%
CC1=C(C(=O)OCC(C)C)C(c2ccc3c(c2)OCO3)NC(=O)N1 (racemic)	101	113	96	101	99.4	113	108	101	104	98.5	105	104	101	99.4	104	105	121	99.8	93.1	113	growth at 10 µM (HOP-62): 114%; growth at 10 µM (NCI-H23): 102%; growth at 10 µM (UO-31): 84.8%; growth at 10 µM (OVCAR-8): 103%
COCCOC(=O)C1=C(C)NC(=O)NC1c1ccc2c(c1)OCO2 (racemic)	98	97	99.7	100	106	97.4	101	101	99	96	107	101	94.6	100	104	102	87	99.8	98	105	growth at 10 µM (HOP-62): 108%; growth at 10 µM (NCI-H23): 92%; growth at 10 µM (UO-31): 87.3%; growth at 10 µM (OVCAR-8): 99.3%
CC1=C(C(=O)OCc2ccccc2)C(c2ccc3c(c2)OCO3)NC(=O)N1 (racemic)	99.8	109	97	89.8	80.2	107	116	98.1	103	86.6	99.4	97.8	102	101	101	101	105	101	95.9	109	growth at 10 µM (HOP-62): 114%; growth at 10 µM (NCI-H23): 101%; growth at 10 µM (UO-31): 83.1%; growth at 10 µM (OVCAR-8): 101%
CC(=O)N1C(=S)NC(C)=C(C(=O)OC(C)C)C1c1ccc2c(c1)OCO2 (racemic)	100	102	99.3	100	99.3	83.2	110	99.3	81.5	95.6	106	98.2	111	103	110	93.1	114	98.4	94.8	110	growth at 10 µM (HOP-62): 88.5%; growth at 10 µM (NCI-H23): 100%; growth at 10 µM (UO-31): 91.3%; growth at 10 µM (OVCAR-8): 96.4%
COCCOC(=O)C1=C(C)NC(=S)NC1c1ccc2c(c1)OCO2 (racemic)	97.4	106	92.1	97.6	109	91.8	110	102	104	102	106	99.2	101	104	93	104	96.1	108	90.2	112	growth at 10 µM (HOP-62): 98%; growth at 10 µM (NCI-H23): 96.2%; growth at 10 µM (UO-31): 87.8%; growth at 10 µM (OVCAR-8): 102%
CC1=C(C(=O)OCc2ccccc2)C(c2ccc3c(c2)OCO3)NC(=S)N1 (racemic)	97.3	94.2	56.1	88.9	103	75.2	120	96.5	100	91.2	98.9	99.3	94.4	105	96.7	96.8	72.8	115	95.8	96.7	growth at 10 µM (HOP-62): 106%; growth at 10 µM (NCI-H23): 94.5%; growth at 10 µM (UO-31): 89.2%; growth at 10 µM (OVCAR-8): 97.5%
